Beta cell apopt – blocks beta cell apoptosis | INS-1E cytokine-induced death, ATP luminescence, 48 h; percent of positive-control rescue, neutral wells zero | protection from apoptosis, % (no concentration beside the values) | 300,000 compounds, 0.8% hits;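 active = Every replicate reaches about 75%, or at least half do and their mean reaches it too, limit read from the data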;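 note: 0% = cytokine-treated negative control wells and 100% = positive control rescue; higher means more ATP so stronger rescue from cytokine killing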
Lmaj promast – reduces viability of Leishmania major promastigotes | 200,000 compounds, 9% hits | resazurin fluorescence viability | inhibition, % at 10 µM; in the data active = inhibition above about 50%;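 note: promastigotes grown with compound for 44 hours at 28 °C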
SKKanGAS inh – blocks kanamycin growth of S. pyogenes SKKanGAS strain; BacTiter-Glo, 6 h; inhibition, % at 7.5 µM; 300,000 compounds, 1.3% hits;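 active = mean replicate score, as percent of positive control median, at least 50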;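 note: strain carries kanamycin resistance gene driven by streptokinase promoter and grows in 40 µg/ml kanamycin; loss of luminescence reflects streptokinase promoter inhibition or plain growth inhibition; 0% = median of DMSO wells and 100% = positive control at its reference dose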
CSC inhib – cancer stem cell inhibition; AID 2717; cancer stem cell-like cells viability, luminescence; inhibition, % at 7.5 µM; 300,000 compounds, 1.1% hits; in the data active = inhibition above about 75%; tested in HMLE shEcad cells
Mdm2 MdmX PPI – inhibitors of human Mdm2/MdmX interaction; AID 485346; SaOS-2 split-luciferase Mdm2/MdmX complementation, luminescence; 330,000 compounds, 3% hits; inhibition, % at 8 µM; O15151+Q00987;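 active = inhibition of at least 50% at 8 µM in the primary screen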
T cruzi repl – blocks replication of Trypanosoma cruzi; T. cruzi beta-gal in NIH3T3, luminescence, 90 h; inhibition, % (test concentration not listed); 300,000 compounds, 1.4% hits;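 active = mean inhibition across valid replicates above about 55%, limit read from the data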;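 note: signal also drops with host cell toxicity which is not excluded here; 0% = plate median of DMSO wells and 100% = zero luminescence signal; higher percent means less beta-gal luminescence so fewer parasites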
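Assay system: NIH/3T3 host cells with β-galactosidase reporter T. cruzi; input: 5,000 host fibroblasts per well; compound: single 50 nL compound addition per well in DMSO; timing: ≥90 h infection period, 3 h prior cell attachment; measured by: GalScreen β-gal luminescence, detergent lysis, 60 min; evaluation: percent inhibition of parasite-derived β-gal signal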
Starred values were filed as active, the others as inactive. Hits are enriched below; roughly 9.4% of the tested compounds scored in any of these assays.

What do the screens show for `COc1ccc(CC2(CO)CCN(Cc3cnn(-c4ccccc4OC)c3)CC2)cc1`?
Beta cell apopt: 2.0; Lmaj promast: 20.6; SKKanGAS inh: -11.2; CSC inhib: 0.1; Mdm2 MdmX PPI: 8.2; T cruzi repl: 44.1

What do the screens show for `COc1ccc(-c2csc(N=C(N)N)n2)cc1`?
Beta cell apopt: -1.5; Lmaj promast: 59.6*; SKKanGAS inh: -4.4; CSC inhib: 6.1; Mdm2 MdmX PPI: -80.6; T cruzi repl: 0.6

What do the screens show for `Cc1cccn2c(=O)c3cc(C#N)c(=N)n(CCCN4CCOCC4)c3nc12`?
Beta cell apopt: -0.7; Lmaj promast: 89.2*; SKKanGAS inh: 5.2; CSC inhib: 5.6; Mdm2 MdmX PPI: 29.8; T cruzi repl: 12.4

Results for CCc1ccccc1NC(=O)CN(C)C(=O)CSc1nnc(Nc2ccc(C)cc2)s1 ?
Beta cell apopt: -0.6; Lmaj promast: 72.2*; SKKanGAS inh: -9.8; CSC inhib: -10.0; Mdm2 MdmX PPI: 15.3; T cruzi repl: 0.1

What do the screens show for `O=C(Cn1c(-c2ccccc2)noc1=O)N1CCC(Cc2ccccc2)CC1`?
Beta cell apopt: 15.7; Lmaj promast: 39.2; SKKanGAS inh: -4.0; CSC inhib: -4.6; Mdm2 MdmX PPI: -2.1; T cruzi repl: 1.7

Results for Brc1ccc(OCCOCCN2CCOCC2)cc1 ?
Beta cell apopt: -0.9; Lmaj promast: 89.9*; SKKanGAS inh: 1.6; CSC inhib: -5.5; Mdm2 MdmX PPI: 1.6; T cruzi repl: 36.8

What do the screens show for `O=C(O)c1ccc(N/N=C/c2ccc(OC(=O)c3cccc(Cl)c3)cc2)cc1`?
Beta cell apopt: -0.2; SKKanGAS inh: 56.8*; CSC inhib: 4.5; Mdm2 MdmX PPI: -0.9; T cruzi repl: -3.7

What do the screens show for `CCCn1c(=O)c(C(=O)Nc2ccccc2C(=O)OCC)c(O)c2ccccc21`?
Beta cell apopt: 1.8; Lmaj promast: -6.2; SKKanGAS inh: -22.6; Mdm2 MdmX PPI: -19.3

What do the screens show for `CCN1CCN(c2ccc(S(=O)(=O)N3CCCCC3)cc2NC(=O)Cc2ccccc2F)CC1`?
Beta cell apopt: 2.7; SKKanGAS inh: -7.2; CSC inhib: -13.2; Mdm2 MdmX PPI: 19.6; T cruzi repl: 54.8*

Results for COc1ccc(NS(=O)(=O)c2cccc(Cl)c2)cc1S(=O)(=O)N1CCCCC1 ?
Beta cell apopt: -4.6; Lmaj promast: 59.4*; SKKanGAS inh: -2.3; CSC inhib: -1.1; Mdm2 MdmX PPI: -0.8; T cruzi repl: 2.2

How did COc1ccc(C(C)=O)cc1COC(=O)CCNS(=O)(=O)c1ccc(C)c(C)c1 do in these assays?
Beta cell apopt: -0.2; SKKanGAS inh: -1.4; CSC inhib: -9.8; Mdm2 MdmX PPI: 16.7; T cruzi repl: 1.0

What do the screens show for `C=C1N(C)c2cc([N+](=O)[O-])c(N)cc2C1(C)C`?
Beta cell apopt: 9.1; Lmaj promast: 13.1; SKKanGAS inh: 2.1; CSC inhib: 2.1; Mdm2 MdmX PPI: -1.2; T cruzi repl: 67.8*

What do the screens show for `CC(C)COC(=O)NCC12C=CC(O1)C1C(=O)N(c3ccc(Cl)cc3)C(=O)C12` (stereo not given)?
Beta cell apopt: -16.0; Lmaj promast: -8.9; SKKanGAS inh: 6.2; CSC inhib: 2.9; Mdm2 MdmX PPI: 24.6; T cruzi repl: -7.9

Results for Cn1c(=NC(=O)CN2C(=O)C3CC=CCC3C2=O)sc2ccccc21 (stereo not given) ?
Beta cell apopt: -4.4; Lmaj promast: 98.7*; SKKanGAS inh: -3.0; CSC inhib: 9.7; Mdm2 MdmX PPI: -3.1; T cruzi repl: 31.7

What do the screens show for `CC1CCCCN1C(=O)Cn1cnc2cc([N+](=O)[O-])ccc2c1=O` (stereo not given)?
Beta cell apopt: -0.7; Lmaj promast: 11.2; SKKanGAS inh: 4.5; CSC inhib: -9.6; Mdm2 MdmX PPI: 6.9; T cruzi repl: -5.0

Results for CCN1C(=O)[C@H]2[C@H]3CN=C(SCC(=O)c4ccccc4)N3[C@@](CC)(C(=O)OC)[C@H]2C1=O ?
Mdm2 MdmX PPI: -4.2

How did C=CCc1ccc(OCCCCN2CCC(C)CC2)c(OC)c1 do in these assays?
Beta cell apopt: -0.8; Lmaj promast: 89.4*; SKKanGAS inh: 1.6; CSC inhib: 53.6; Mdm2 MdmX PPI: -17.8; T cruzi repl: 9.1

Results for CNC(=O)c1cccc(NC(=O)c2cc(-c3ccccc3)nc3c2cnn3C(C)C)c1 ?
Beta cell apopt: 5.6; CSC inhib: 32.2; Mdm2 MdmX PPI: 37.5

What do the screens show for `C=CCOc1nc2c(c(=O)n(C)c(=O)n2C)n1Cc1c(Cl)cccc1Cl`?
Beta cell apopt: 22.6; Lmaj promast: 64.3*; SKKanGAS inh: -0.6; CSC inhib: -0.8; Mdm2 MdmX PPI: 4.7; T cruzi repl: 25.4

What do the screens show for `COc1ccc(CN2C(=O)C(Cc3ccccc3)Nc3ncnc(N4CCc5ccccc5C4)c32)cc1` (stereo not given)?
SKKanGAS inh: 23.0; CSC inhib: 16.6; Mdm2 MdmX PPI: 32.2; T cruzi repl: 36.8

Source: PubChem
